Measured values: ChEMBL document CHEMBL1157677, “Silicon switch approach in TRPV1 antagonist MK-056 and its analogues” (Bioorg Med Chem, 2010)

Tests used:
[1] = molecular target: T1, Transient receptor potential cation channel subfamily V member 1 (Rattus norvegicus, UniProt O35433); assay: Antagonist activity at TRPV1 in Sprague-Dawley rat DRG neuron assessed as reduction of capsaicin-stimulated intracellular 45Ca2+ influx by scintillation counting; format: functional, cell-based
How it was run: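 Neonatal rat spinal DRG neurons, dissociated with collagenase then trypsin (30 min each, 37 °C), cultured 3 days in horse-serum DME/F12 with C6-glioma-conditioned medium. Neurons were given ⁴⁵Ca²⁺ plus capsaicin with compound for 10 min at room temperature in HEPES (10 mM, pH 7.4) Ca/Mg-free HBSS, then washed and dried.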

[2] = molecular target: T1, Transient receptor potential cation channel subfamily V member 1; assay: Agonist activity at TRPV1 in Sprague-Dawley rat DRG neuron assessed as intracellular 45Ca2+ influx by scintillation counting; format: functional, cell-based
[3] = molecular target: Transient receptor potential cation channel subfamily V member 1 (Rattus norvegicus) (UniProt O35433); assay: Ratio of compound IC50 to SC-0030 IC50 for TRPV1 in Sprague-Dawley rat DRG neuron
[4] = molecular target: Transient receptor potential cation channel subfamily V member 1 (Rattus norvegicus) (UniProt O35433); assay: Ratio of compound IC50 to ATC-120 IC50 for TRPV1 in Sprague-Dawley rat DRG neuron

Chain of Transient receptor potential cation channel subfamily V member 1 (Rattus norvegicus) (O35433 whole entry): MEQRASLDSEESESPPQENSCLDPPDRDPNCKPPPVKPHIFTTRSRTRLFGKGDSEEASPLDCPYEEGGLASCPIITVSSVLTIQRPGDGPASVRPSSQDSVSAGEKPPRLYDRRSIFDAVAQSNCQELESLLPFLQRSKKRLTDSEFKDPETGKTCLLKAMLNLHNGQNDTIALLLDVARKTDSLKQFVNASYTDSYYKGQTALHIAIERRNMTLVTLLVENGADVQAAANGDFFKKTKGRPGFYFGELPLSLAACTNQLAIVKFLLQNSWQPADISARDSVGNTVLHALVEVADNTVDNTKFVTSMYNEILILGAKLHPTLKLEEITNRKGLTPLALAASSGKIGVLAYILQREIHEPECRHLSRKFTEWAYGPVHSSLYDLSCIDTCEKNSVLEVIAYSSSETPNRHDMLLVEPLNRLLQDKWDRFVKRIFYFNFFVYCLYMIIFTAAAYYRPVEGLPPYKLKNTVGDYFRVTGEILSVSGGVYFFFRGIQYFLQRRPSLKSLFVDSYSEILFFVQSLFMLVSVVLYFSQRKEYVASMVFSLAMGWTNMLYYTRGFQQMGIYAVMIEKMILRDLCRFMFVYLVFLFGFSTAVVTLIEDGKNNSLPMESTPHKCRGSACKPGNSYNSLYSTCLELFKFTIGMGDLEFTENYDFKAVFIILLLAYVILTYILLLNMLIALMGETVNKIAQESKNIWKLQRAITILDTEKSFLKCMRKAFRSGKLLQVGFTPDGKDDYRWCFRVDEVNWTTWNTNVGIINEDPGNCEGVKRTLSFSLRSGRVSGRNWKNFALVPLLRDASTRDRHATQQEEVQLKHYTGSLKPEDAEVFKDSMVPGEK
T1 sequence (O35433 whole entry): as above

Compound | IC50 [1] [nM] | EC50 [2] [nM] | Ratio IC50 [3] | Ratio IC50 [4]
CC(C)(C)c1ccc(CNC(=S)NCc2ccc(NS(C)(=O)=O)c(F)c2)cc1 | 40 | > 100000 | – | –
C[C@@H](NC(=S)NCc1ccc(C(C)(C)C)cc1)c1ccc(NS(C)(=O)=O)cc1 | 50 | > 100000 | – | –
C[C@@H](NC(=S)NCc1ccc([Si](C)(C)C)cc1)c1ccc(NS(C)(=O)=O)cc1 | 210 | > 100000 | 4 | 4
C[Si](C)(C)c1ccc(CNC(=S)NCc2ccc(NS(C)(=O)=O)cc2)cc1 | 150 | > 100000 | – | –
C[Si](C)(C)c1ccc(CNC(=S)NCc2ccc(NS(C)(=O)=O)c(F)c2)cc1 | 160 | > 100000 | 4 | 4
CC[Si](CC)(CC)c1ccc(CNC(=S)NCc2ccc(NS(C)(=O)=O)cc2)cc1 | 3100 | > 100000 | – | –

Second part, the molecule after the results:

IC50 [1] [nM] | EC50 [2] [nM] | Ratio IC50 [3] | Ratio IC50 [4] | Compound
670 | > 100000 | – | – | CC[Si](C)(C)c1ccc(CNC(=S)N[C@H](C)c2ccc(NS(C)(=O)=O)cc2)cc1
1200 | > 100000 | – | – | CC[Si](C)(C)c1ccc(CNC(=S)NCc2ccc(NS(C)(=O)=O)cc2)cc1
1500 | > 100000 | – | – | CC[Si](CC)(CC)c1ccc(CNC(=S)N[C@H](C)c2ccc(NS(C)(=O)=O)cc2)cc1
